Results as given in publication PMC3088362 (Journal of the American Society for Mass Spectrometry, 2010).

Columns and labels:
Assay type in all cases: biochemical
[1] = target: T1, human TPST-2 (Homo sapiens, UniProt O60704); assay: LC-MS initial-velocity kinetics, Reaction 1: sulfation of nonCCR8
T1 sequence (O60704 25-377 limits assumed): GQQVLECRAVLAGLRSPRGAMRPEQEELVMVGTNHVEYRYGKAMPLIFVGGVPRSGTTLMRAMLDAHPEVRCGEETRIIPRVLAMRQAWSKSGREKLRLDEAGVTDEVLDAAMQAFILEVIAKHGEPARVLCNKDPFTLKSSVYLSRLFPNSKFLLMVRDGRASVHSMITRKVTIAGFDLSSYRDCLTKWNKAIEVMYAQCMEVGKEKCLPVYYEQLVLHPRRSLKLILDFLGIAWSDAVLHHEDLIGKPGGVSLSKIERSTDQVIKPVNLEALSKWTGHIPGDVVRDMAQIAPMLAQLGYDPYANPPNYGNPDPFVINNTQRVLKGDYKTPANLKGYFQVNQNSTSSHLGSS
Summary of the method: (§1)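 Enzyme was soluble HPC4-epitope-tagged human TPST-2 (transferrin signal peptide), affinity-purified from stably transfected CHO-K1 cells. PAPS and peptide were varied as a matrix in 20 mM MOPS pH 7.5, 100 mM NaCl, 10% glycerol at 30 °C. Reactions started with 250–750 nM enzyme, ran 6–20 min, and were quenched with methanol (0.5 µM final internal standard). Product was read by RP-LC negative-ESI SIM against a calibration curve. Data were fit to the ping-pong equation; kcat/Km came from fitted constants.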

[2] = target: T1, human TPST-2; assay: LC-MS initial-velocity kinetics, Reaction 2: sulfation of sY15CCR8
Summary of the method: as §1

[3] = target: T1, human TPST-2; assay: 35S-sulfation of factor IX by TPST-2; details: with (lane 1) or without (lane 2) TPST-2; 6 h at 37°C, pH 6.9; autoradiography
[4] = target: T1, human TPST-2; assay: Product inhibition by PAP, Reaction 1
Summary of the method: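 Initial rates of nonCCR8 sulfation by HPC4-purified soluble human TPST-2 were measured at fixed PAP levels. Buffer was 20 mM MOPS pH 7.5, 100 mM NaCl, 10% glycerol, 30 °C. Reactions were quenched with methanol containing internal standard, and product was quantified by LC-ESI-MS SIM. Data were fit by nonlinear regression to competitive or noncompetitive inhibition equations. Two or three independent experiments.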

[5] = target: T1, human TPST-2; assay: Product inhibition by PAP, Reaction 2; details: pH 7.5, 30°C

Molecule: Nc1ncnc2c1ncn2[C@@H]1O[C@H](COP(=O)(O)OS(=O)(=O)O)[C@@H](OP(=O)(O)O)[C@H]1O [PAPS, 3′-phosphoadenosine 5′-phosphosulfate, reference compound]
- substrate preference by specificity constants, Reaction 1 ([1]; PAPS compared with nonCCR8): preferred substrate over nonCCR8
- specificity constant kcat/Km for PAPS ([1]; Reaction 1, for PAPS, calculated from Table 1 values): 590 M⁻¹ s⁻¹
- specificity constant kcat/Km of PAPS ([2]; Reaction 2, for PAPS, calculated from Table 1 values): 280 M⁻¹ s⁻¹

Molecule: VTDYYYPDI [nonCCR8]
- specificity constant kcat/Km ([1]; Reaction 1, for nonCCR8, calculated from Table 1 values): 270 M⁻¹ s⁻¹
- estimated Vmax ([1]; Reaction 1, calculated from intercept replots, pH 7.5, 30°C): 6.7 mU/mg protein
- Km of nonsulfated CCR8 peptide relative to monosulfated peptide ([1]; ratio to Km of sY15CCR8): at least five

Molecule: VTDsYYYPDI [sY15CCR8]
- specificity constant kcat/Km of sY15CCR8 ([2]; Reaction 2, for sY15CCR8, calculated from Table 1 values): 430 M⁻¹ s⁻¹
- estimated Vmax ([2]; Reaction 2, from intercept replots, pH 7.5, 30°C): 1.7 mU/mg protein
- substrate preference by specificity constants, Reaction 2 ([2]; sY15CCR8 compared with PAPS): preferred than PAPS
- substrate suitability by kcat/Km ([2]; sY15CCR8 compared with nonCCR8): more suitable substrate than nonCCR8

Molecule: factor IX: recombinant human factor IX, BeneFIX, Wyeth Pharmaceuticals Inc.
- 35S-sulfuryl group transfer to factor IX [3]: occurred only in the presence TPST-2

Molecule: Nc1ncnc2c1ncn2[C@@H]1O[C@H](COP(=O)(O)O)[C@@H](OP(=O)(O)O)[C@H]1O [PAP]
- PAP inhibition patterns, Reaction 1, compared with Reaction 2 ([4]; Reaction 1, with respect to PAPS and nonsulfated CCR8, data not shown): The same PAP inhibition patterns were observed with respect to PAPS and nonsulfated CCR8 substrates
- KI', product inhibition constant for PAP versus nonCCR8 ([4]; Reaction 1, pH 7.5, 30°C, mean of two or three independent experiments): 1200 nM
- PAP inhibition mode with respect to PAPS ([5]; PAPS varied 5-25 µM, sY15CCR8 25 µM): competitively
- PAP inhibition mode with respect to sY15CCR8 ([5]; sY15CCR8 varied 5-25 µM, PAPS 25 µM): noncompetitively
